The test system of test [1] is Trypanosoma cruzi. The test is described as follows: Antiproliferative activity against epimastigote form of Trypanosoma cruzi. It counts as functional, organism-based. In outline:
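Y-strain epimastigotes grown at 28 °C in brain-heart infusion (37 g/L) with hemin chlorohydrate (20 mg/L) and 10% newborn calf serum. Inoculum was (2-3) × 10^6 cells/mL. Compounds were tested at 1, 10, 50 and 100 µg/mL, each in quadruplicate, with at most 1% ethanol. Growth was read as A600. Percent inhibition came from the absorbance change from start to end versus controls, and IC50 was estimated by linear and polynomial regression.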

Test [2] relates to Trypanosoma cruzi. Kind of test: Inhibition against Trypanosoma cruzi at a concentration of 70 uM. It counts as functional. In short, it runs like this:
(§1)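 Epimastigotes (Y strain) were cultured at 28 °C in brain-heart infusion medium with hemin and 10% newborn calf serum, starting at (2-3) × 10^6 cells/mL, with at most 1% ethanol vehicle. Culture density was followed by absorbance at 600 nm. Percent growth inhibition = 100 − (ΔA drug-treated × 100 / ΔA control), where ΔA is the change from start to end of the experiment.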

Test [3] relates to Trypanosoma cruzi. The test is described as follows: Antiparasitic activity against amastigote form of Trypanosoma cruzi.
The subject of test [4] is Trypanosoma cruzi. Kind of test: Percent Inhibition of multiplication of Trypanosoma cruzi. It counts as functional. In short, it runs like this: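 Intracellular assay in L6E9 myoblasts irradiated with 2000 rad, seeded at 1.2 × 10^7 cells/flask in DMEM with 20% FCS and held 24 h at 35 °C. Cells infected 2 h with 5 × 10^7 Y-strain trypomastigotes/flask, then washed. Drugs added at several concentrations with 1.0 µCi [5,6-3H]uracil for 72 h. Percent inhibition of uracil uptake from mean cpm versus infected untreated cells. Host-cell toxicity checked by phase-contrast microscopy.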

Test [5] relates to Trypanosoma cruzi. The test is described as follows: (§2) Percent Inhibition of growth of uM. The class given is functional. In short, it runs like this:
as §1

The test system of test [6] is Trypanosoma cruzi. The test is described as follows: Inhibition of growth of uM. It counts as functional. In short, it runs like this: as §1
The subject of test [7] is Trypanosoma cruzi. The test is described as §2. It counts as functional. In outline: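 Y-strain T. cruzi epimastigotes grown at 28 °C in brain-heart infusion (37 g/L) with hemin (20 mg/L) and 10% newborn calf serum. Start inoculum (2-3) × 10^6 cells/mL. Four concentrations (1, 10, 50, 100 µg/mL), each in quadruplicate, with at most 1% ethanol. Growth read as A600 at start and end; percent inhibition taken against untreated cultures. IC50 estimated by linear and polynomial regression.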
The source holds these as a separate data set.

Test [8] deals with Trypanosoma cruzi. The test is described as follows: Inhibitory activity towards Trypanosoma cruzi.

pIC50: −log10 of the molar value. Where only a bound is given, the exact number is not on record here.

`[N-]=[N+]=NCC(O)COc1ccc(Oc2ccccc2)cc1` (stereo not drawn) gave a negative logarithm of the IC50 (pIC50) in the test on Trypanosoma cruzi [1] below 4.15.

In the test with Trypanosoma cruzi [1], `Cc1ccc(OCCSC#N)cc1` had a pIC50 of 4.92.

With `Cc1cc(C)cc(OCCSC#N)c1`, in the test on Trypanosoma cruzi [1], the pIC50 is 4.71.

In the test with Trypanosoma cruzi [1], `CC(C)(C)/N=C(\S)NCCOc1ccc(Oc2ccccc2)cc1` gave a pIC50 of 4.39. This pIC50 lies 0.32 log units lower than the previous one.

As for `O=C(NCCOc1ccc(Oc2ccccc2)cc1)C1CC1`, the inhibition at 70 µM in the test on Trypanosoma cruzi [2] was determined as 31%. Moreover, in the test with Trypanosoma cruzi [1], the pIC50 is below 4.15.

The compound `Cc1cc(C)cc(OCCOC2CCCCO2)c1` (stereo not drawn) had a negative-log IC50 (pIC50) in the test on Trypanosoma cruzi [1] below 4.15.

Take `Cc1ccc(S(=O)(=O)c2cc(Oc3ccccc3)ccc2OCCSC#N)cc1`: the pIC50 in the test with Trypanosoma cruzi [1] is 5.33.

Take `N#CSCCOc1ccccc1`: the pIC50 with Trypanosoma cruzi [1] was 4.77. This pIC50 is 0.56 log units lower than that of the compound before.

Consider `C=CCc1cc(Oc2ccccc2)ccc1OCCSC#N`, for which the pIC50 in the test on Trypanosoma cruzi [1] was below 4.22; in the test with Trypanosoma cruzi [3] it was below 4.15.

Regarding `C=CCSC(=S)NCCOc1ccc(Oc2ccccc2)cc1`, the pIC50 in the test with Trypanosoma cruzi [1] is 4.48; with Trypanosoma cruzi [3] it was below 4.15.

In the test on Trypanosoma cruzi [1], `Cc1ccc(C)c(OCCSC#N)c1` had a pIC50 of 4.84.

In the case of `N#CSCCOc1ccccc1Br`, the pIC50 in the test on Trypanosoma cruzi [1] was 4.69.

In turn, `[O-][S+](c1ccccc1)c1ccc(OCCOC2CCCCO2)cc1` (stereo not drawn) showed a pIC50 with Trypanosoma cruzi [1] below 4.15.

As for `Cc1cccc(OCCSC#N)c1C`, the pIC50 with Trypanosoma cruzi [1] is 4.83.

In the test on Trypanosoma cruzi [4], `N#CSCCOc1ccc(Nc2ccccc2)cc1` had an Inhibition of 10%. Further, the pIC50 with Trypanosoma cruzi [1] was 5.48; with Trypanosoma cruzi [3], 4.39.

In the test with Trypanosoma cruzi [1], `c1ccc(Nc2ccc(OCCOC3CCCCO3)cc2)cc1` (stereo not drawn) showed a pIC50 of 4.50.

In the test on Trypanosoma cruzi [1], `c1ccc(Oc2ccc(OCC3CN3)cc2)cc1` (stereo not drawn) gave a pIC50 of 4.38.

In turn, `Cc1ccc(OCCOC2CCCCO2)c(C)c1` (stereo not drawn) showed a pIC50 in the test with Trypanosoma cruzi [1] below 4.15.

As for `N#CSCCOc1ccccc1Cl`, the negative-log IC50 (pIC50) in the test with Trypanosoma cruzi [1] was 4.94.

With `Cc1ccc(OCCSC#N)c(C)c1`, the pIC50 was 4.73 in the test on Trypanosoma cruzi [1] and 5.30 in the test with Trypanosoma cruzi [3].

As to `Cc1cccc(C)c1OCCSC#N`, the figures for the negative-log IC50 (pIC50) with Trypanosoma cruzi [1] and in the test with Trypanosoma cruzi [3] were 4.88 and below 4.15, respectively.

On to `CS/C(S)=N/CCOc1ccc(Oc2ccccc2)cc1`, for which the negative-log IC50 (pIC50) in the test with Trypanosoma cruzi [1] was 4.34; in the test on Trypanosoma cruzi [3] it was 4.56.

`O=C=NCCOc1ccc(Oc2ccccc2)cc1`: in the test on Trypanosoma cruzi [5], the Inhibition is 28%. Also, in the test on Trypanosoma cruzi [1], the pIC50 is below 4.15.

With `N#CSCCOc1ccc2c(c1)[nH]c1ccccc12`, the pIC50 in the test on Trypanosoma cruzi [1] was 4.99.

`Cc1ccc(S(=O)(=O)c2cc(Oc3ccccc3)ccc2OCCOC2CCCCO2)cc1` (stereo not drawn) showed a pIC50 in the test with Trypanosoma cruzi [1] below 4.15.

In the test with Trypanosoma cruzi [1], `Cc1cccc(OCCOC2CCCCO2)c1C` (stereo not drawn) had a pIC50 below 4.15.

Turning to `C/C=C/c1cc(Oc2ccccc2)ccc1OCCSC#N`, the results for the pIC50 in the test on Trypanosoma cruzi [1] and in the test with Trypanosoma cruzi [3] were 5.17 and 4.85, respectively.

Consider `N#CSCCOc1ccc([S+]([O-])c2ccccc2)cc1` (stereo not drawn), for which the pIC50 in the test with Trypanosoma cruzi [1] was 5.11; in the test on Trypanosoma cruzi [3], 4.23.

Compound `Cc1ccc(C)c(OCCOC2CCCCO2)c1` (stereo not drawn) gave a negative-log IC50 (pIC50) in the test on Trypanosoma cruzi [1] below 4.15. This compound also displayed an Inhibition with Trypanosoma cruzi [6] of 15%.

Turning to `Cc1ccccc1OCCSC#N`, the pIC50 in the test on Trypanosoma cruzi [1] is 4.79.

As for `CSCCOc1ccc(Oc2ccccc2)cc1`, the pIC50 in the test with Trypanosoma cruzi [1] was below 4.00. This compound also had an Inhibition in the test with Trypanosoma cruzi [6] of 18%.

In turn, `CC(=O)N1CCN(c2ccc(OCC3COC(Cn4ccnc4)(c4ccc(Cl)cc4Cl)O3)cc2)CC1` (stereo not drawn) [KETOCONAZOLE] came in with an Inhibition in the test on Trypanosoma cruzi [7] of 18%.

In the test with Trypanosoma cruzi [1], `Cc1cccc(C)c1OCCOC1CCCCO1` (stereo not drawn) showed a negative-log IC50 (pIC50) below 4.15.

For the compound `N#CSCCOc1ccccc1I`, the values for the pIC50 in the test with Trypanosoma cruzi [1] and with Trypanosoma cruzi [3] were 4.73 and below 4.15, respectively.

Consider `C/C=C/c1cc(Oc2ccccc2)ccc1OCCOC1CCCCO1` (stereo not drawn), for which the pIC50 with Trypanosoma cruzi [1] was below 4.22.

Consider `c1ccc(CSCCOc2ccc(Oc3ccccc3)cc2)cc1`, for which the pIC50 in the test with Trypanosoma cruzi [1] was below 4.22. The Inhibition in the test on Trypanosoma cruzi [6] is reported as 41%.

For the compound `Cc1ccc(OCCOC2CCCCO2)cc1` (stereo not drawn), in the test on Trypanosoma cruzi [1], the pIC50 is below 4.15. Besides, the Inhibition in the test on Trypanosoma cruzi [6] was determined as 11%.

Take `c1ccc(Cn2c3ccccc3c3ccc(OCCOC4CCCCO4)cc32)cc1` (stereo not drawn): in the test on Trypanosoma cruzi [1], the pIC50 is below 4.15.

`C=CCc1cc(Oc2ccccc2)ccc1OCCOC1CCCCO1` (stereo not drawn) showed a pIC50 in the test on Trypanosoma cruzi [1] below 4.22.

In the case of `S=C(NCCOc1ccc(Oc2ccccc2)cc1)SCc1ccccc1`, the figures for the pIC50 in the test with Trypanosoma cruzi [1] and with Trypanosoma cruzi [3] were 4.49 and below 4.15, respectively.

Take `Ic1ccccc1OCCOC1CCCCO1` (stereo not drawn): in the test on Trypanosoma cruzi [1], the negative-log IC50 (pIC50) is below 4.22. For the same compound, in the test with Trypanosoma cruzi [6], the Inhibition is 20%.

In the test on Trypanosoma cruzi [1], `Clc1ccccc1OCCOC1CCCCO1` (stereo not drawn) showed a pIC50 below 4.15. The compound further came in with an Inhibition in the test on Trypanosoma cruzi [6] of 22%.

For the compound `c1ccc(Oc2ccc(OCCSc3ccccc3)cc2)cc1`, the pIC50 in the test on Trypanosoma cruzi [1] was 4.21.

Take `C[S+]([O-])CCCCN=C=S` (stereo not drawn) [SULFORAPHANE]: the results for the pIC50 in the test on Trypanosoma cruzi [1] and in the test on Trypanosoma cruzi [8] were below 3.92 and 4.82, respectively.

Turning to `C[S@+]([O-])CCCCN=C=S` [L-SULFORAPHANE], in the test with Trypanosoma cruzi [1], the pIC50 is 3.99.

In turn, `Cc1ccccc1OCCOC1CCCCO1` (stereo not drawn) showed a pIC50 in the test with Trypanosoma cruzi [1] below 4.15.

Turning to `S=C=NCCOc1ccc(Oc2ccccc2)cc1`, the results for the pIC50 with Trypanosoma cruzi [1] and in the test with Trypanosoma cruzi [3] were 4.80 and 4.33, respectively.

As a reminder, the pIC50 is the IC50 on a negative log10 scale, so that one unit is a factor of ten. A low value points to a high IC50. In general, inhibition refers to the relative decrease from the control value, in per cent. A word on the Inhibition: it is the change of the read-out against control, counted positive when it falls. Lower therefore signals little suppression.

The values are drawn from ChEMBL document CHEMBL1135769, “Design, synthesis, and biological evaluation of aryloxyethyl thiocyanate derivatives against Trypanosoma cruzi” (J Med Chem, 2002).
